Source: the EternaBench riboswitch data

System: MS2 coat protein
Experiment: apparent Kd, MS2 coat protein; higher = weaker binding; RNA-MaP array; FMN 200 µM where present
How it was run: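 Apparent Kd: the median of filtered binding-curve fits from single clusters. Designs were transcribed on Illumina sequencing-chip clusters by stalled E. coli RNA polymerase and titrated with SNAP-549-labelled MS2 coat protein from 0.7 or 1.5 nM, doubling to 3 µM, in 100 mM Tris-HCl pH 7.5, 80 mM KCl, 4 mM MgCl2, BSA, DTT, yeast tRNA and Tween-20. Each series ran without and then with constant ligand, and green signal was normalised to red-channel RNA signal and control-cluster median Fmax.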

[1] = designed as: ON switch for flavin mononucleotide, no ligand
[2] = ligand present: flavin mononucleotide, designed as: ON switch for flavin mononucleotide
[3] = designed as: OFF switch for flavin mononucleotide, no ligand
[4] = ligand present: flavin mononucleotide, designed as: OFF switch for flavin mononucleotide

Row | Sequence | apparent Kd [1] [nM] | apparent Kd [2] [nM] | apparent Kd [3] [nM] | apparent Kd [4] [nM]
1 | AGCGAACAUGAGGAUCACCCAUGUGAAAAACAUAGAGGAUAUGUCGCAUGAGUGUAAAAGACAGAAGGCUAUCGCA | 225 | 54.8 | – | –
2 | AAUCAGUCAGGAUAUCGUUAAUUUAAUUGUUUGUUUUAGUUCGAGAAGGGACAUGAGGAUCACCCAUGUACUUA | – | – | 24.8 | 26.8
3 | AUCUAAGAAUUAAUUGUGACAGUGAGAAGGCUAUAGUUUGUGACCGACAUGAGGAUCACCCAUGUAGAGGAUAUCACUAGCUAC | – | – | 39.9 | 253
4 | GUGUUGUCAGGAUAUCUUACAUAACUAUCGUUGUUACCAUUGGAGAAGGGACAUGAGGAUCACCCAUGUUAUCG | – | – | 24.3 | 25.4
5 | AUAUAGCGAGGAUAUACAUGAGGAUCACCCAUGUGGUAGUAGAUACGGUAGAGCUAGUGUAGAAGGCGCUAUGA | – | – | 463 | 160
6 | AACAGCUCGUCAGGAUAUACAAUACUGCUUCGGCAGUAUGAUAAGAUAACAUGAGGAUCACCCAUGUAGAAGGGACGAGCUGAA | – | – | 6.23 | 7.47
7 | AUAAUUAAUGCAGGAUAUCAGCACGUGUAGUGCUGAGAAGGGCACAUGAGGAUCACCCAUGUGAUCAAUUAAUAUUAAUAUUAU | – | – | 61 | 275
8 | UUAUUUAUACAAGGAUAUCAGUUAGUUACAAUUCCUACAUGAGGAUCACCCAUGUUUUUUUUUUUUGAGAAGGUGUAUUGUCUG | 45.2 | 52.9 | – | –
9 | UGGUACAUGGGAGGAUAUGGGAAGUUAACAUGAGGAUCACCCAUGUUUGCCGAAAGGCAAAAGAACUAGAAGGCCCAUGUACCU | 23.1 | 16.4 | – | –
10 | UAAGUACAGAAGUACUCCGGGUCCAGAAGGGACAUGAGGAUCACCCAUGUACCGUUGAUUGCUUGUCAGGAUAUGGACCCGGCC | – | – | 6.83 | 25.7
11 | CUUUUGUGAGGAUAUCAGUUGUAAAUAAAUAAAAUUACUACUGAGAAGGCACAUGAGGAUCACCCAUGUUCCUC | – | – | 38.1 | 198
12 | AUCAGCUCGUCAGGAUAUACGUCACUGCGUCAGCAGUGAGGUAAGAUCACAUGAGGAUCACCCAUGUAGAAGGGACGAGCUGAU | – | – | 6.09 | 13.2
13 | UCAUGAAGGGCAGGAUAUGGACAUGAGGAUCACCCAUGUACAUGGGAUUAUAUACUGAAUUUAUACUAGAAGGGUUACAUAAAU | – | – | 31 | 18.1
14 | GUUCUGCCUCCUGCCGGAACAUGAGGAUCACCCAUGUUGCCUGAGGAUAUCCUAUGGCGCCCACAGGAGAAGGCGGGCAACAUA | – | – | 38.1 | 233
15 | ACUUGUAAGCAGAAGGCAGUCAUUAUAUUCAUCAUGUAGACAUGAGGAUCACCCAUGUAGAGUACUGAGGAUAUGCAUCGAUAG | – | – | 6.41 | 8.85
16 | AGCUGUGGCCGAGGAUAUCUAUCUUCAAUAACCGAAAUAUAAUCGGACAUGAGGAUCACCCAUGUAGAGAAGGCGGUCUCAGCA | – | – | 33.6 | 84.5
17 | AUGAAGUCAGGAUAUCGUUAAUUUAGUUGUUUGUAUUAGUUCGAGAAGGGACAUGAGGAUCACCCAUGUAAGUA | – | – | 31.7 | 38.5
18 | GUGUACAUAUCAGGAUAUCAUCGAGUGGAUUAACACAGUGAUUACAUGAGGAUCACCCAUGUGCUUGAGAAGGGAUUACAAUGU | – | – | 19.3 | 16.4

Row | Sequence | apparent Kd [1] [nM] | apparent Kd [2] [nM] | apparent Kd [3] [nM] | apparent Kd [4] [nM]
19 | GCUACGUCAGGAUAUCUGAUGUCUAACUUCGGUUAGACAUCAGAGAAGGGACAUGAGGAUCACCCAUGUAGCAA | – | – | 93.5 | 122
20 | AGUAACUCAGAUCUUUUGAACAUGAGGAUCACCCAUGUAUUGAGAAGGAGCUGGAAGAGAGACAGCUAGGAUAUCAGAGUUGCG | – | – | 5.96 | 7.19
21 | GCGUUAGAAACACAUGUAUUACAUGAGGAUCACCCAUGUUACUAGGAUAUGUAUUAGAAUUUACAACAGAAGGAGUAAGAACGC | – | – | 10.8 | 14.6
22 | GAGCUGUGAGGAUAUACAUGAGGAUCACCCAUGUUAAGGAAGUCGGGAUUAAUUUAGUGUAGAAGGCACUUAUU | – | – | 39.9 | 41.6
23 | CCUAGUUGGUAAGGAUAUCCUACACUAUUCUGACCCGUGCAGGCUACAUGAGGAUCACCCAUGUGGGAGAAGGUGCGUCAACGU | – | – | 12.6 | 11.8
24 | CGGUCGAUAUCAGGAUAUCGAUUAAUUACAUGAGGAUCACCCAUGUUGACAUGGAAUAUAACAUGCGAGAAGGGAUUACGAUCG | 27.6 | 10.7 | – | –
25 | GGGUGGCGUAUAGGAUAUAUGGUACAUGAGGAUCACCCAUGUACAUAUGAUGUUCAUGUUUGUGUAUAGAAGGAUACGUCGCUA | 9.79 | 9.81 | – | –
26 | CAGGUCUGAGGAUAUCCAUCUUCAUACAUGAGGAUCACCCAUGUUUACCUUUGGGUUUUCGGAGAAGGCAGUUUUU | – | – | 273 | 370
27 | CAGCGAUAGCUGAACAAUCUAUCUGAGGAUAUUCAUAUAAAACAUGAGGAUCACCCAUGUAAUUGGGAGAAGGCAGAUAGAUUG | 22.4 | 6.11 | – | –
28 | AUGGAACAUGAGGAUCACCCAUGUGAGGAUAUGUGAGAAGGAUUUGAGAUGGAGAGGGACAGAAGGCACUAGGA | – | – | 54.4 | 37.9
29 | GAGUCACGAAUAAUAAUAAGAUCUACAUGAGGAUCACCCAUGUAGGAUAUGCAGUGGAAUACACUGCAGAAGGACAUACGUGAC | – | – | 14 | 17.5
30 | GUAGCAUACGCAGGAUAUUCAUAUAAUAAAUAAACAUGAGGAUCACCCAUGUGGCGAAAGCCUUGGGAGAAGGGCGAAUGCUAC | 485 | 65.5 | – | –
31 | AUACUCAUGUAAGGAUAUGCAGUCGAAACGGCUGCAGAAGGUACUAUAAUACAUGAGGAUCACCCAUGUCAAAAUAAAAUAGUU | 30.3 | 22.7 | – | –
32 | UCGUAUAAGGGCAUUACACAUGAGGAUCACCCAUGUACGUUAGAGGAUAUGCAUUCCAGUCGAACGUAGAAGGCUAGAGAAGGG | – | – | 118 | 117
33 | UAAACACCCUCAUGUGCCUGAGGACAUGAGGAUCACCCAUGUGAGGAUAUAGCCAUUAAAUCUAACUAGAAGGUAUAGGAAAUC | – | – | 651 | 190
34 | GCGUGGUUCUAGAAGGUGCUAGCGAUAAGCUAGCAAGGAUAUAGACAUGAGGAUCACCCAUGUCUUAAAGAAAUGGACACACGC | – | – | 5.04 | 5.55
35 | AAUUCGUCAGGAUAUGCAUGUAGUUGCUACAUUUCGCCGUUGCAGAAGGGACAUGAGGAUCACCCAUGUAAGUC | – | – | 33.1 | 34.2
36 | GGAUCCAUCACAGGAUAUGCUGGACUUUGUCCAGCAGAAGGGUGAAACAUGAGGAUCACCCAUGUAUGGAUCCAUAUAUUUAAU | 327 | 393 | – | –
